The list is not random: actives were taken first. Their share in the collection is about 1.9%.
FGF22 binding-1: shifts melting point of recombinant human FGF22; Q9HCT0; recombinant FGF22 thermal shift, SYPRO orange fluorescence; percent of sucrose octasulfate shift, DMSO zero; activity (Tm shift, normalised), % at 9.99 µM; 340,000 compounds, 1.5% hits;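 active means mean Tm shift, scaled 0 neutral to 100 positive control, at about 1.3% or above, every replicate too, limit read from the data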
Target sequence (Q9HCT0 whole entry, looked up): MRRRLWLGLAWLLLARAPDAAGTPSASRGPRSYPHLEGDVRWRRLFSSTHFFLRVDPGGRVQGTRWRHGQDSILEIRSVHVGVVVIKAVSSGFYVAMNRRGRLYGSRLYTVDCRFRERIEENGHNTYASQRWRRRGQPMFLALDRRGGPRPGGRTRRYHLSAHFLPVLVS
ARFGAP1 inh: inhibits rat ARF GTPase activating protein 1; AID 651572; Arfgap1-stimulated ARF1 GTP hydrolysis, GDP FP detection; 360,000 compounds, 0.26% hits; inhibition, % at 16.5 µM;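 active means inhibition above a per-plate limit, mean inhibition of low control wells plus 3 SD, cut at about 25% in these data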;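 further: 0% = DMSO wells with enzyme and 100% = wells lacking Arfgap1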
Target sequence (Q62848 1-136 limits assumed): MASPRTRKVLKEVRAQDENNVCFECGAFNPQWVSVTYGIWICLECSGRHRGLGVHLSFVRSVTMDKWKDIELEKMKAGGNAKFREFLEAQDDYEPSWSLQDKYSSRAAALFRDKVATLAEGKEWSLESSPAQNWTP
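Repeats: one replicate per compound; assay system: rat Arfgap1 catalytic domain, aa 1-136; times: enzyme reaction 120 min at 25 °C after 20 min preincubation; detection: FP of antibody-bound GDP Alexa 633 tracer, ex 620/em 688 nm; benchmarks: high control wells lacking Arfgap1, low control full reaction with DMSO; reagent: human ARF1(Δ1-17)-GTP substrate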
ASAP1 inh: inhibitors of human ASAP1 ArfGAP activity. AID 624377. 360,000 compounds, 0.19% hits. Q9ULH1. ASAP1-stimulated ARF1 GTP hydrolysis, GDP FP detection. inhibition, % at 16.5 µM; in the data active means inhibition above about 25%;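 further: 0% = vehicle with enzyme and substrate and 100% = no enzyme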
Efflux pump inh: antifungal efflux pump inhibition, Nile Red retention; S. cerevisiae Candida pump triplex; inhibition, % at 10 µM; 330,000 compounds, 0.44% hits; AID 485275;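 active means plate passing quality check with inhibition over a set limit, or well fluorescence over plate mean plus 4 SD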;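 further: Nile Red retained in pooled yeast measured as flow cytometry median fluorescence; 0% = buffer negative control and 100% = Enniatin B positive control; higher means more Nile Red kept so more efflux inhibition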
Rtt109 HAT inh: blocks Candida albicans Rtt109/Vps75 acetyltransferase activity. AID 540336. Q5AAJ8. inhibition, % at 34.9 µM. purified Rtt109/Vps75, ThioGlo CoA-SH fluorescence, 4 h. 330,000 compounds, 0.16% hits;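 active means inhibition of at least 50% in every replicate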
Target sequence (Q5AAJ8 whole entry, looked up): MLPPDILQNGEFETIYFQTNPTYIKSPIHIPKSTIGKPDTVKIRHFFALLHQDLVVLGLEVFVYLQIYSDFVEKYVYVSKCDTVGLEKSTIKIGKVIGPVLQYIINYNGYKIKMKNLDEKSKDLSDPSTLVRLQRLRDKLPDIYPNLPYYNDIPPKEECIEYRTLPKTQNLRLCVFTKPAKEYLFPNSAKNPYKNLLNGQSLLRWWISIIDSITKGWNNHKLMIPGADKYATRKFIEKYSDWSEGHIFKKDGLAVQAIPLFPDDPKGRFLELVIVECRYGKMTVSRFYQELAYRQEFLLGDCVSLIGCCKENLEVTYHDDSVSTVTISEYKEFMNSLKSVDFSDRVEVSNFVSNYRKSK
FGF22 binding-2: binds human FGF22 shifting its melting temperature. shares compounds with FGF22 binding-1. recombinant FGF22 thermal shift, SYPRO orange fluorescence. thermal shift activity, °C (ΔTm) at 38 µM. 1,000 compounds, 2% hits;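 active means fitted rise in melting shift crosses a set limit at or below the top valid dose tested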
FGF22 TSA DP: FGF22 (human) binding by thermal shift; 50 tested, under 10 active; Tm shift (activity), % at 38 µM; AID 743017; shares compounds with FGF22 binding-1; Thermal shift assay, SYPRO orange, melting temperature shift;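 active means compounds whose fitted dose curve of melting temperature shift rises past a set threshold within the tested doses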
TSA no protein: compound-only SYPRO artifact for FGF22 binders; shares compounds with FGF22 binding-1; 1,000 compounds, 2% hits; compound-only SYPRO orange thermal shift counter-screen, no protein; AC50, µM (series often up to 38 µM);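 active means rising signal whose fitted curve reaches the 0.54 level within the top valid dose, showing a melting point, actives reach about 13 µM in these data; inactive means the rest, including activity in the opposite direction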; further: value is where the raw curve crosses a fixed level and not half-maximal
* = called active by the depositor; i = inactive; . = not tested or not shown; ! = not active in a repeat; [ ] = another dose, or the depositor's remark.

SMILES | FGF22 binding-1 | ARFGAP1 inh | ASAP1 inh | Efflux pump inh | Rtt109 HAT inh | FGF22 binding-2 | TSA no protein | others
COc1ccc(/C=N/NC(=O)c2ccc(CSc3nncn3C)cc2)cc1OC | -0.2 | 8.8 | -0.3 | -0.1 | 3.4 | . | .
O=C(Nc1ccc(S(=O)(=O)NCc2ccccc2)cc1)c1ccccc1[N+](=O)[O-] | 2.4* | 0.0 | -8.1 | 0.1 | 16.4 | 0.029 | i
COc1cccc(CNC(=O)C[C@H]2CC[C@H]3[C@H](COc4ccc(NS(=O)(=O)c5ccccc5F)cc4C(=O)N3C)O2)c1 | -0.2 | . | . | . | . | . | .
Oc1ccc(/C=N/N=C/c2ccc(O)c(O)c2)cc1O | 1.5* | -16.0 | -10.1 | 0.0 | 2.0 | 0.23 | 10.5µM*
O=C(CSc1nnnn1CCCO)Nc1ccc2c(c1)OCO2 | -0.2 | 4.6 | -3.6 | 0.0 | 1.4 | . | .
COc1ccc(NC(=O)c2ccc(-n3cncn3)c([N+](=O)[O-])c2)cc1 | 0.1 | -7.5 | -5.5 | -0.1 | 0.2 | . | .
COc1ccc(NC(=O)CN2CCc3ccccc3C2)c(OC)c1 | 0.0 | 7.7 | -12.4 | 0.1 | -16.9 | . | .
O=C(N/N=C/c1c[nH]c2ccccc12)C1CC1c1ccccc1 (stereo unspecified) | 1.5* | 11.8 | 9.2 | 0.2 | -1.3 | 0.036 | i
O=C(NN1C(=O)CSC1=S)C(=O)NN1C(=O)CSC1=S | 2.4* | -1.7 | -4.8 | -0.1 | 9.5 | -0.042 | i
CC1(C)CC(CC(=O)Nc2ccc([N+](=O)[O-])cc2)C(=O)O1 (stereo unspecified) | . | 9.2 | -8.8 | 0.0 | 11.6 | . | .
CO[C@@H]1CN(C)C(=O)c2ccc(NC(C)=O)cc2OC[C@@H](C)N(C(=O)Cc2ccccn2)C[C@H]1C | 1.4* | . | . | . | . | 0.036[42 µM] | i
CC(C)(CO)CNC(=O)c1ccc2nc(Cc3cccc(Cl)c3)oc2c1 | 0.0 | -5.1 | 3.4 | 0.0 | -0.7 | . | .
C[C@@H]1CN([C@H](C)CO)C(=O)c2cc(Br)cnc2O[C@@H]1CN(C)Cc1ccc(F)cc1 | 21.2*! | 7.8 | 4.3 | . | . | 0.098 | i
Cc1ccc(N(CCC#N)C(=O)COC(=O)c2nc3nc(C)cc(C)n3n2)cc1 | 0.0 | -13.7 | 7.1 | 0.0 | -4.3 | . | .
Cc1ccc(CCNc2ncnc(Cl)c2N)cc1 | 1.7* | 17.2 | 6.7 | . | 1.1 | -0.116 | i
C[C@H]1CN([C@@H](C)CO)C(=O)c2cc(C#Cc3ccccc3F)cnc2O[C@H]1CN(C)S(=O)(=O)c1ccccc1 | 1.7* | . | . | . | . | 0.086[42 µM] | i
Cc1nn(CC(=O)NCCCN2CCOCC2)c(C)c1[N+](=O)[O-] | 0.1 | 8.4 | 4.1 | 0.2 | 4.2 | . | .
CC(C)N(Cc1ccccc1)C(=O)COC(=O)C1CCN(c2ccc(C(F)(F)F)cn2)CC1 | 1.5* | 22.8 | -3.3 | . | -3.0 | -0.009 | i
O=[N+]([O-])c1cc(C(F)(F)F)cc([N+](=O)[O-])c1NCCCNc1ccc([N+](=O)[O-])c2cccnc12 | . | 0.8 | -6.0 | -0.4 | -6.3 | . | .
COc1ccccc1-n1ccn(CC(=O)Nc2ccc(C)cc2Cl)c(=O)c1=O | 0.0 | -0.8 | -5.7 | -0.2 | -2.8 | . | .
Cc1ccccc1-c1ccccc1[C@H]1[C@@H](CO)N(C(=O)c2ccccc2)[C@H]1C#N | 1.7* | . | . | . | . | 0.128[42 µM] | i
CC(C)CC(=O)Nc1ccc(C(=O)CN2C(=O)NC3(CCOc4ccccc43)C2=O)cc1 (stereo unspecified) | 1.9* | 5.8 | 11.5 | 0.1 | 17.3 | -0.156 | i
O=C(O)c1cccc(NS(=O)(=O)c2ccc(-c3ccc(S(=O)(=O)Nc4cccc(C(=O)O)c4)cc3)cc2)c1 | 21.1* | -11.3 | 11.9 | 0.0 | . | -0.462 | i
O=C(c1ccccn1)N1C[C@H]2[C@@H](c3ccccc31)[C@@H](CO)N2C(=O)c1ccccn1 | 11.2* | . | . | . | . | -0.005[42 µM] | i
O=C(Nc1ccc(S(=O)(=O)N2CCOCC2)cc1)c1ccc([N+](=O)[O-])cc1Cl | -0.2 | 0.1 | 1.7 | 0.1 | 9.7 | . | .
SMILES | FGF22 binding-1 | ARFGAP1 inh | ASAP1 inh | Efflux pump inh | Rtt109 HAT inh | FGF22 binding-2 | TSA no protein | others
CC(C)=CCc1c(O)ccc(C(=O)Cc2ccccc2)c1O | . | 17.5 | 14.3 | -0.2 | -8.7 | . | .
Cc1ccc(NC(=O)CCNC(=O)c2ccc([N+](=O)[O-])cc2)cc1S(=O)(=O)N(C)C | 0.4 | 8.1 | -4.8 | 0.0 | 2.9 | . | .
Cc1ccc(NC(=O)c2sc3ncn(CC(=O)N4CCN(c5ccccn5)CC4)c(=O)c3c2C)cc1F | 1.4* | -5.7 | 3.5 | 0.0 | -19.4 | 0.091 | i
O=C(NCc1ccco1)c1ccc(Br)c(S(=O)(=O)N2CCCCC2)c1 | . | 0.2 | 9.1 | -0.1 | 13.8 | . | .
O=C(N/N=C/c1ccncc1)c1cc2ccccc2o1 | 1.8* | 7.9 | 5.3 | -0.2 | . | 0.023 | i
N=c1sccn1CC(=O)Nc1cccc(Oc2ccccc2)c1 | . | -0.1 | 4.3 | 0.0 | -0.6 | . | .
CCCNC(=O)COC(=O)c1ccccc1C(=O)N(C)C1CCCCC1 | 13.8* | -1.4 | 0.2 | 0.1 | -8.6 | -0.085 | i | FGF22 TSA DP=-0.1
C[C@@H]1CN([C@@H](C)CO)C(=O)c2cc(-c3ccccc3)cnc2O[C@H]1CN(C)Cc1ccccn1 | 0.1 | . | . | . | . | . | .
Cc1nc2cc(C(=O)NCc3ccc4c(c3)OCO4)ccc2n1-c1ccc(Br)cc1 | 1.6* | 6.8 | 0.1 | -0.1 | -12.4 | -0.051 | i
CN(C)CC(=O)Nc1ccc2c(c1)[C@H]1C[C@@H](CC(=O)NCC3CC3)O[C@H](CO)[C@H]1O2 | 1.3* | . | . | . | . | -0.018 | i
C[C@H](CO)N1C[C@H](C)[C@H](CN(C)C(=O)Nc2ccc(C(F)(F)F)cc2)Oc2cc(-c3ccncc3)ccc2S1(=O)=O | 1.4* | . | . | . | . | -0.199[42 µM] | i
COc1cccc(C#Cc2ccc([C@@H]3[C@H]4CN(C(=O)c5ccccc5)CC(=O)N4[C@H]3CO)cc2)c1 | -0.9 | . | . | . | . | . | .
COc1ccc(N2CCN(C(=O)c3cccc(NC4=NC5CS(=O)(=O)CC5S4)c3)CC2)cc1 (stereo unspecified) | -1.3 | -4.7 | -10.3 | -0.4 | 9.1 | . | .
COC(=O)c1cc(OC)c(OC)cc1NC(=O)c1ccccc1C | 8.5* | 0.1 | 4.1 | -0.1 | -0.3 | 0.142 | i
O=C(N/N=C\c1c[nH]c2ccccc12)c1ccc(O)cc1 | 6.7* | -13.4 | 5.0 | 0.0 | -14.7 | . | i
Cc1ccc(CNC(=S)Nc2cc(C(=O)O)ccc2C)cc1 | 0.0 | -1.8 | -2.4 | -0.1 | 0.2 | . | .
